Assay results published in ChEMBL document CHEMBL1806390, “Synthesis and biological evaluation of naphthyl phenyl ethers (NPEs) as novel nonnucleoside HIV-1 reverse transcriptase inhibitors” (Bioorg Med Chem, 2011).
pEC50: −log10 of the molar value.

Assays:
[1] = system: Human immunodeficiency virus 1; assay: Antiviral activity against 0.06 MOI Human immunodeficiency virus 1 IIIB infected in C8166 cells assessed as reduction in virus-induced cytopathic effect after 3 days by syncytium reduction assay; assay type: functional, organism-based; details: C8166, 72 h
Summary of the method: (§1)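 C8166 cells (4 × 10^5/mL) infected at MOI 0.06 in presence of serial compound dilutions; AZT as drug control. Cultured 3 days at 37 °C, syncytia (multinucleated giant cells) counted under inverted microscope; EC50 = concentration blocking syncytium formation by 50%. Mean of at least two separate experiments.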

[2] = system: Human immunodeficiency virus 1; assay: Antiviral activity against 0.06 MOI Human immunodeficiency virus 1 IIIB A17 harboring reverse transcriptase K103N and Y181C double mutant infected in C8166 cells assessed as reduction in virus-induced cytopathic effect after 3 days by syncytium reduction assay; assay type: functional, organism-based; details: Human immunodeficiency virus 1, IIIB A17, C8166, 72 h
Summary of the method: as §1, with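 “infected with HIV-1 IIIB A17 (K103N+Y181C)” for “infected”, “graded” for “serial”, “concentrations;” for “dilutions;”, “AZT” for “AZT as”, “as” for “=”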

[3] = system: Human immunodeficiency virus 2; assay: Antiviral activity against Human immunodeficiency virus 2 ROD infected in C8166 cells assessed as reduction in virus-induced cytopathic effect after 3 days by syncytium reduction assay; assay type: functional, organism-based; details: Human immunodeficiency virus 2, ISOLATE ROD, C8166, 72 h; summary of the method: as §1
[4] = Cytotoxicity against human C8166 cells by MTT assay; assay type: cell-based
Summary of the method: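 MTT colorimetric assay on C8166 cells, absorbance read at 570/630 nm; CC50 (concentration reducing viable cells by 50%) taken from dose-response curve. Mean of at least two separate experiments.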

[5] = Selectivity index, ratio of CC50 for human C8166 cells to EC50 for wild type HIV1 IIIB infected in C8166 cells; assay type: toxicity, cell-based; details: read-out: Ratio CC50/EC50
Summary of the method: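 SI computed as CC50 (MTT, C8166 cells) divided by EC50 against HIV-1 IIIB from syncytium reduction in C8166 cells at MOI 0.06, 3 days at 37 °C.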

Compound	pEC50 [1]	pEC50 [2]	pEC50 [3]	CC50 [4] [µM]	selectivity ratio [5]
Cc1cc(S(N)(=O)=O)ccc1NC(=O)COc1ccc(F)cc1Oc1cccc2ccccc12	6.86	5.77	4.77	33.1	240
Cc1cc(S(N)(=O)=O)ccc1NC(=O)COc1ccc(F)cc1Oc1ccc2ccccc2c1	7.34	5.48	4.01	68.5	1510
Cc1cc(S(N)(=O)=O)ccc1NC(=O)COc1ccc(Cl)cc1Oc1ccc2ccccc2c1	7.10	5.75	4.56	119	1500
Cc1cc(S(N)(=O)=O)ccc1NC(=O)COc1ccc(Cl)cc1Oc1ccc2cc(Br)ccc2c1	6.61	5.60	4.70	31.3	128
Cc1cc(S(N)(=O)=O)ccc1NC(=O)COc1ccc(Cl)cc1Oc1ccc2ccccc2c1Cl	6.77	5.76	4.88	40.7	241
Cc1cc(S(N)(=O)=O)ccc1NC(=O)COc1ccc(Cl)cc1Oc1ccc2ccccc2c1Br	7.06	5.87	3.86	48.1	547
Cc1cc(S(N)(=O)=O)ccc1NC(=O)COc1ccc(F)cc1Oc1cc2ccccc2cc1C	6.85	5.96	3.90	66.9	476
Cc1cc(S(N)(=O)=O)ccc1NC(=O)COc1ccc(F)cc1Oc1ccc2cc(Br)ccc2c1	6.74	5.75	4.02	> 358	> 1970
Cc1cc(S(N)(=O)=O)ccc1NC(=O)COc1ccc(F)cc1Oc1ccc2ccccc2c1C	6.74	5.94	4.58	56.1	306
Cc1cc(S(N)(=O)=O)ccc1NC(=O)COc1ccc(F)cc1Oc1ccc2ccccc2c1Br	7.07	5.80	5.21	39.5	460
Cc1cc(S(N)(=O)=O)ccc1NC(=O)COc1ccc(F)cc1Oc1ccc2cc(C#N)ccc2c1	7.41	5.99	3.78	> 396	> 10200
Cc1cc(S(N)(=O)=O)ccc1NC(=O)COc1ccc(F)cc1Oc1ccc2ccccc2c1Cl	6.73	5.51	3.87	47.1	254
Cc1cc(S(N)(=O)=O)ccc1NC(=O)COc1ccc(F)cc1Oc1ccc2cc(Br)ccc2c1Cl	7.00	5.92	4.94	195	1950
Cc1cc(S(N)(=O)=O)ccc1NC(=O)COc1ccc(Cl)cc1Oc1ccc2cc(C#N)ccc2c1	6.93	5.63	< 3.42	> 383	> 3290
Cc1cc(S(N)(=O)=O)ccc1NC(=O)COc1ccc(F)cc1Oc1ccc2cc(C#N)ccc2c1Br	8.34	6.09	5.36	35.3	7670
Cc1cc(S(N)(=O)=O)ccc1NC(=O)COc1ccc(F)cc1Oc1ccc2cc(C#N)ccc2c1Cl	8.33	6.27	3.63	39.7	8410
Cc1cc(S(N)(=O)=O)ccc1NC(=O)COc1ccc(F)cc1Oc1c(C)cc2ccccc2c1Cl	6.70	5.86	4.72	55.6	280
Cc1cc(S(N)(=O)=O)ccc1NC(=O)COc1ccc(F)cc1Oc1ccc2cccc(F)c2c1	7.03	5.84	4.18	171	1850
Cc1cc(S(N)(=O)=O)ccc1NC(=O)COc1ccc(Cl)cc1Oc1c(C)cc2ccccc2c1Cl	7.14	5.97	5.52	42.6	583
Cc1cc(S(N)(=O)=O)ccc1NC(=O)COc1ccc(Cl)cc1Oc1cc2ccccc2cc1C	7.23	6.12	4.68	76.7	1310
Cc1cc(S(N)(=O)=O)ccc1NC(=O)COc1ccc(Cl)cc1C(=O)c1cc(Cl)cc(C#N)c1	9.17	8.86	5.66	> 386	> 567000
Cc1cn([C@H]2C[C@H](N=[N+]=[N-])[C@@H](CO)O2)c(=O)[nH]c1=O [ZIDOVUDINE]	7.98	8.09	6.89	5600	529000
